Reference: ChEMBL document CHEMBL3259746, “Identification of [1,2,3]triazolo[4,5-d]pyrimidin-7(6H)-ones as novel inhibitors of Chikungunya virus replication” (J Med Chem, 2014)
pEC50: −log10 of the molar value.

How the values were obtained:
[1] = test system: Chikungunya virus; test: Antiviral activity against Chikungunya virus Indian Ocean strain 899 infected in African green monkey Vero cells assessed as inhibition of virus-induced cytopathic effect after 7 days by MTS/PMS method; assay type: functional, cell-based; conditions: Indian Ocean strain 899, Vero, 168 h
[2] = Cytotoxicity against non-infected African green monkey Vero cells after 7 days by MTS/PMS method; assay type: cell-based; conditions: chlorocebus sabaeus
[3] = test system: Chikungunya virus; test: Antiviral activity against Chikungunya virus LR2006-OPY1 infected in African green monkey Vero E6 cells assessed as reduction in virus yield after 2 days by real time RT-PCR analysis; assay type: functional, cell-based; conditions: 48 h
[4] = test system: Chikungunya virus; test: Antiviral activity against Chikungunya virus Venturini infected in African green monkey Vero E6 cells assessed as reduction in virus yield after 2 days by real time RT-PCR analysis; assay type: functional, cell-based; conditions: 48 h
[5] = test system: Chikungunya virus; test: Antiviral activity against Chikungunya virus Congo 95 infected in African green monkey Vero E6 cells assessed as reduction in virus yield after 2 days by real time RT-PCR analysis; assay type: functional, cell-based; conditions: Congo 95, Vero, 48 h
[6] = test system: Chikungunya virus; test: Antiviral activity against Chikungunya virus St. Martin infected in African green monkey Vero E6 cells assessed as reduction in virus yield after 2 days by real time RT-PCR analysis; assay type: functional, cell-based; conditions: 48 h
[7] = test system: Semliki Forest virus; test: Antiviral activity against Semliki forest virus Vietnam infected in African green monkey Vero E6 cells assessed as reduction in virus yield after 2 days by real time RT-PCR analysis; assay type: functional, organism-based; conditions: 48 h
[8] = test system: Sindbis virus; test: Antiviral activity against Sindbis virus HRsp infected in African green monkey Vero E6 cells assessed as reduction in virus yield after 2 days by real time RT-PCR analysis; assay type: functional, organism-based; conditions: 48 h
[9] = Cytotoxicity against non-infected African green monkey Vero E6 cells up to 300 uM after 2 days; assay type: cell-based; conditions: chlorocebus sabaeus, 48 h
Outline: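 Uninfected Vero E6 cells were tested up to 300 μM under the same settings as the 2-day virus-yield assay: 5 × 10⁴ cells/well, 2.5% FCS medium, and 2-fold dilutions in triplicate.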

[10] = Selectivity index, ratio of CC50 for African green monkey Vero cells to EC50 for Chikungunya virus Indian Ocean strain 899 infected in African green monkey Vero cells; assay type: toxicity, cell-based; conditions: read-out: Ratio CC50/EC50

| Structure (SMILES) | pEC50 [1] | EC90 [1] | CC50 at 168 h [2] | other results |
| --- | --- | --- | --- | --- |
| CC(=O)c1cccc(-n2nnc3c(=O)n(C)c(C)nc32)c1 | < 3.36 | > 441 µM | > 706 µM | – |
| CC(=O)c1cccc(-n2nnc3c(=O)[nH]c(C)nc32)c1 | 4.72 | 38 µM | > 743 µM | pEC50 [3]: 4.60; pEC50 [4]: 4.59; pEC50 [5]: 5.19; pEC50 [6]: 4.62; pEC50 [7]: < 3.33; pEC50 [8]: < 3.33; Activity [9]: Non-toxic |
| CC(=O)c1cccc(-n2nnc3c(N)nc(C)nc32)c1 | 3.65 | 309 µM | > 746 µM | – |
| CNc1nc(C)nc2c1nnn2-c1cccc(C(C)=O)c1 | < 3.35 | > 443 µM | 514 µM | – |
| COc1nc(C)nc2c1nnn2-c1cccc(C(C)=O)c1 | < 3.36 | > 441 µM | 495 µM | – |
| CC(=O)c1cccc(-n2cnc3c(=O)[nH]c(C)nc32)c1 | 3.90 | 161 µM | 491 µM | – |
| CC(=O)c1cccc(-n2c(C)nc3c(=O)[nH]c(C)nc32)c1 | < 3.36 | > 440 µM | > 703 µM | – |
| COc1ccccc1-n1nnc2c(=O)[nH]c(C)nc21 | 3.46 | 460 µM | > 777 µM | – |
| COc1cccc(-n2nnc3c(=O)[nH]c(C)nc32)c1 | 4.55 | 179 µM | > 777 µM | – |
| Cc1nc2c(nnn2-c2cccc(Cl)c2)c(=O)[nH]1 | 4.49 | 235 µM | > 764 µM | – |
| Cc1nc2c(nnn2-c2cccc(C(=O)c3ccccc3)c2)c(=O)[nH]1 | 4.64 | 47 µM | > 604 µM | – |
| Cc1nc2c(nnn2-c2cccc(OC(C)C)c2)c(=O)[nH]1 | 4.92 | 156 µM | > 704 µM | – |
| CC(=O)Nc1cccc(-n2nnc3c(=O)[nH]c(C)nc32)c1 | 3.50 | 425 µM | 206 µM | – |
| Cc1nc2c(nnn2-c2cccc(N(C)C)c2)c(=O)[nH]1 | < 3.43 | > 370 µM | 538 µM | – |
| Cc1nc2c(nnn2-c2cccc(C#N)c2)c(=O)[nH]1 | 3.88 | 187 µM | > 793 µM | – |
| CC(=O)c1cccc(-n2nnc3c(=O)[nH]cnc32)c1 | < 3.31 | > 490 µM | > 784 µM | – |

| Structure (SMILES) | pEC50 [1] | EC90 [1] | CC50 at 168 h [2] | other results |
| --- | --- | --- | --- | --- |
| CC(=O)c1ccc(-n2nnc3c(=O)[nH]c(C)nc32)cc1 | 3.49 | > 743 µM | > 743 µM | – |
| CCCOc1ccc(-n2nnc3c(=O)[nH]c(C)nc32)cc1 | 3.77 | > 701 µM | 594 µM | – |
| Cc1nc2c(nnn2-c2ccc3c(c2)OCO3)c(=O)[nH]1 | < 3.34 | > 461 µM | > 737 µM | – |
| CCOC(=O)c1cccc(-n2nnc3c(=O)[nH]c(C)nc32)c1 | 3.69 | 331 µM | 322 µM | – |
| Cc1nc2c(nnn2-c2cccc(C(=O)O)c2)c(=O)[nH]1 | < 3.40 | > 399 µM | > 638 µM | – |
| CC(C)Oc1cccc(-n2nnc3c(=O)[nH]c(C(F)(F)F)nc32)c1 | 4.17 | > 147 µM | 104 µM | – |
| CCc1nc2c(nnn2-c2cccc(OC(C)C)c2)c(=O)[nH]1 | 5.52 | 18 µM | > 668 µM | pEC50 [3]: 5.59; pEC50 [4]: 5.85; pEC50 [5]: 6.12; pEC50 [6]: 5.54; pEC50 [7]: 3.66; pEC50 [8]: 4.16; Activity [9]: Non-toxic; selectivity ratio [10]: > 222 |
| CC(C)Oc1cccc(-n2nnc3c(=O)[nH]c(CC#N)nc32)c1 | 3.94 | 137 µM | 215 µM | – |
| CCCc1nc2c(nnn2-c2cccc(OC(C)C)c2)c(=O)[nH]1 | < 3.40 | > 399 µM | > 638 µM | – |
| CC(C)Oc1cccc(-n2nnc3c(=O)[nH]c(C(C)C)nc32)c1 | 3.55 | > 638 µM | > 638 µM | – |
| CC(C)Oc1cccc(-n2nnc3c(=O)[nH]c(-c4ccccc4)nc32)c1 | 3.69 | > 360 µM | 277 µM | – |
| CC(C)Oc1cccc(-n2nnc3c(=O)[nH]c(-c4ccncc4)nc32)c1 | 4.12 | > 144 µM | 82 µM | – |
| CC(C)Oc1cccc(-n2nnc3c(=O)[nH]c(=O)[nH]c32)c1 | < 3.36 | > 435 µM | > 696 µM | – |
| Cc1nc2c(nnn2Cc2cccc(OC(C)C)c2)c(=O)[nH]1 | 3.78 | 232 µM | > 872 µM | – |
| CC(=O)c1cccc(-n2nnc3c(Cl)nc(C)nc32)c1 | < 3.76 | > 174 µM | > 174 µM | – |
| CCN(CC)CCCC(C)Nc1ccnc2cc(Cl)ccc12 (centres undefined) [CHLOROQUINE] | – | 21 µM | – | – |
